# UPR CHOP act = activators of apoptotic arm of unfolded protein response (CHOP); CHO-CHOP luciferase reporter, UPR activation, luminescence; percent of tunicamycin response over DMSO baseline; AID 449763; activation, % at 10 µM; actives 0.34% (n = 330,000);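 active = at 10 µM dose, activation of 40% or more, normalized to positive control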;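 note: 100% = tunicamycin at 10 µg/mL and 0% = DMSO alone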
#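 System: CHO-CHOP luciferase reporter cell line | Buffer or medium: F12 medium containing 10% fetal bovine serum | Doses: One dose, 10 µM in 0.5% DMSO | Times: 6 h compound exposure at 37 °C after overnight seeding | Signal: Luciferase luminescence | Read-out: % activation vs tunicamycin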
# CHOP inh = inhibitors of CHOP induction in ER stress response; CHO-K1 CHOP-promoter luciferase, tunicamycin-induced, 15-18 h; inhibition, % at 10 µM; actives 3.8% (n = 220,000); AID 2732;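 active = compounds that reduced the stress-induced luciferase reporter signal by more than about 70% of percent inhibition, limit read from the data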;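 note: 0% = tunicamycin plus vehicle and 100% = wells without tunicamycin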
# Jurkat NFkB inh = lowers PMA/ionomycin-induced NF-kB signal in Jurkat cells; PMA/ionomycin-induced NF-kB luciferase reporter, luminescence; inhibition, % at 4 µM; actives 0.53% (n = 330,000); in the data active = inhibition above about 50%
# XBP1 UPR activ = adaptive UPR (XBP1) activation; CHO-XBP1 luciferase reporter, IRE1-XBP1 UPR activation, luminescence; percent of tunicamycin response, DMSO as zero; AID 463104; activation, % at 20 µM; actives 0.33% (n = 330,000);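 active = versus positive control, 20 µM dose yields 30% or more activation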;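 note: 100% = tunicamycin at 10 µg/mL and 0% = DMSO only wells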
#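 assay system = CHO-XBP1 luciferase reporter cells | amount = 1000 cells/well | buffer or medium = F12 plus 10% FBS | compound dosing = single point, 20 µM final compound, 1% DMSO | incubation = 16-18 h cell attachment at 37 °C, then 6 h compound exposure | detection = Steady-Glo luminescence read | controls = tunicamycin 10 µg/mL and vehicle-only wells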
# 697 NFkB inh = inhibitors of the PMA/ionomycin-induced NF-kB reporter in 697 B cells; AID 435022; 697 B-cell NF-kB luciferase reporter, 16 h; inhibition, % at 4 µM; actives 0.33% (n = 330,000); in the data active = inhibition above about 35%
# Jurkat NFkB conf = lowers PMA/ionomycin-induced NF-kB signal in Jurkat cells. shares compounds with Jurkat NFkB inh. Jurkat NF-kB luciferase, 16 h. inhibition, % at 4 µM. actives 27% (n = 2,700);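 active = inhibition reaching about 45% at 4 µM in either replicate, limit read from the data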;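 note: plate controls were PMA/ionomycin stimulated DMSO wells for no effect and unstimulated DMSO wells for full effect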
# * = called active by the depositor; . = not tested or not shown. The full list was thinned out, with hits kept by preference.
SMILES,UPR CHOP act,CHOP inh,Jurkat NFkB inh,XBP1 UPR activ,697 NFkB inh,Jurkat NFkB conf
COc1ccc(CN2CCC(C(=O)Nc3ccc(Oc4cccnc4)cc3)CC2)c(C)c1C,3.3,.,54.2*,-4.5,-40.6,31.4
COc1cccc(-c2cc(C(=O)NC3CCCC3)no2)c1,3.1,-27.6,-200.1,-0.2,-151.0,-72.3
O=C(/C=C/Nc1ccc(F)cc1)c1ccc(Br)cc1,4.3,-31.4,-163.1,1.7,-164.4,14.7
Cc1ccccc1OCCC(=O)Nc1cc(S(=O)(=O)N2CCOCC2)ccc1OC(C)C,1.1,.,-10.2,-5.0,-9.9,.
Cc1cccc(N/C=C/C(=O)c2cccs2)c1C,-2.6,48.0,-167.5,-2.0,-180.1,-13.9
COc1ccc2cc(C3=CCCCC3)ncc2c1,1.6,.,-198.2,-2.3,-220.5,-115.2
Cc1ccccc1-c1nnc(SCc2ccccc2F)o1,6.4,59.0,-153.3,8.9,-188.2,-74.3
C=CCn1c(CCC(O)COCCCCC)n[nH]c1=S (centres undefined),-0.6,2.5,4.7,2.1,-23.8,.
COC(=O)c1ccc(C(=O)NC2CCCc3c2cnn3-c2ccc(C)c(C)c2)cc1 (centres undefined),-1.4,.,59.7*,-2.6,-16.8,59.0*
CC(C)c1ccc(/C=C(/C#N)c2nnc(NC(=O)c3ccccc3)s2)cc1,-1.2,49.5,-37.0,2.5,-14.3,.
CCOCCOC(=O)c1[nH]c2c(c1C)C(=O)CC(c1ccccc1)C2 (centres undefined),3.4,.,60.3*,15.9,-53.1,51.4*
Cc1c(C(=O)OCC(C)C)[nH]c2c1C(=O)CC(c1cccs1)C2 (centres undefined),0.1,.,51.4*,9.6,-19.0,48.6
CCc1cccc(NC(=O)Cc2ccc(OC)c(OC)c2)c1,-0.2,15.0,32.4,-4.7,-18.6,.
Cn1cccc1C(=O)C(=O)Nc1cccc(Cl)c1Cl,5.7,18.1,-150.8,0.7,-184.9,-64.2
CC(C)NC(=O)NC(=O)COc1ccc(Br)cc1Br,0.0,27.3,-204.8,-0.1,-205.5,-93.8
COc1ccc2nc(SCC(=O)Nc3nccs3)[nH]c2c1,-0.1,4.5,-20.5,3.2,-14.6,.
O=C(N/N=C/c1cn(-c2ccccc2)nc1-c1cc2ccccc2o1)c1ccncc1,15.3,57.6,-154.5,8.7,-142.3,-119.0
O=[N+]([O-])c1ccc2nc(-c3ccc(Cl)cc3)n(OCc3ccccc3)c2c1,2.8,11.0,-199.0,4.8,-240.5,-88.7
O=c1[nH]nc(SCCS(=O)(=O)c2ccc(F)cc2)n1-c1ccc2c(c1)OCCO2,2.2,20.5,7.9,1.4,-5.1,.
O=C(Nc1ccc(N2CCN(C(=O)c3cccs3)CC2)cc1)c1ccc([N+](=O)[O-])o1,33.0,.,52.3*,-7.2,-31.8,21.9
O=C(/C=C/c1ccccc1)NCCOc1ccccc1,4.5,-12.8,-33.3,-0.9,-22.6,.
CCn1c2c(c(=N)c3c1CCC3)CCC2,0.6,9.6,12.7,1.7,10.1,.
CCC(CC)c1nnc(NC(=O)C2CSC3(C)CCC(=O)N23)s1 (centres undefined),-0.3,.,-4.0,-2.1,9.6,.
O=C(CC1(O)C(=O)Nc2ccc(Br)cc21)c1ccc2c(c1)OCO2 (centres undefined),-0.5,0.9,-2.7,2.3,-21.2,.
COC(=O)c1sc(NC(=S)NC(=O)c2ccccc2C)nc1C,2.3,-3.4,-27.7,-1.8,-19.8,.
SMILES,UPR CHOP act,CHOP inh,Jurkat NFkB inh,XBP1 UPR activ,697 NFkB inh,Jurkat NFkB conf
O=c1c(-c2ccc(O)cc2)coc2cc(O)cc(O)c12,1.3,-14.0,-62.8,3.4,-174.6,.
Nc1nc(Nc2ccccc2)nc2ccccc12,2.7,-13.2,-112.1,9.2,-144.6,.
CN(C)/C(=N\S(=O)(=O)c1ccc(Cl)cc1)c1ccc(F)cc1,3.9,.,2.0,-5.5,13.3,.
COc1ccc(-n2c(=O)c3c(C)c(C)sc3n(Cc3ccc(F)cc3)c2=O)c(OC)c1,2.3,-8.5,3.8,-2.2,-9.6,.
COc1ccc2c(-c3ccccc3)cc(=O)[nH]c2c1,0.8,28.5,1.0,6.0,9.1,.
COc1ccc(-c2cc(=Nc3ccc(C(=O)O)cc3)c3cc(C)ccc3o2)cc1,4.5,-32.4,-177.8,0.0,-142.5,-116.2
COc1ccc(NC(=S)N/C(=N/CS(=O)(=O)c2ccccc2)c2ccccc2)cc1,-0.7,-25.9,-150.6,-4.8,-211.0,-9.1
O=C(CN(Cc1ccccc1)C(=O)CCC(=O)Nc1nccs1)NCC1CCCO1 (centres undefined),-1.7,.,-16.9,-1.8,21.9,.
COCCn1nnnc1C(C(C)C)N1CCSCC1 (centres undefined),1.0,-17.6,9.7,2.6,22.4,.
CCOC(=O)C1CCN(C(=O)Cn2cnc3sc(C)c(S(=O)(=O)N4CCOCC4)c3c2=O)CC1,0.8,.,-87.3,1.0,-46.0,.
CC(=O)Nc1ccc(NS(=O)(=O)c2cc(-c3cnc(C4CC4)o3)ccc2C)cc1,-1.0,.,-3.3,-0.6,-15.4,.
COc1ccc(C(=O)/C=C/C(=O)N(Cc2ccccc2OC)C(C(=O)NC2CCCCC2)c2ccncc2)c(O)c1 (centres undefined),0.2,16.3,9.3,-1.2,19.6,.
Nc1cccc(-c2cn3cc(C(F)(F)F)cc(Cl)c3n2)c1,1.7,-19.2,-194.3,-1.5,-133.8,-45.7
CCOCC(=O)Nc1c(C(=O)Nc2ccc3c(c2)OCCO3)oc2ccccc12,6.5,-22.8,-192.9,-0.1,-116.7,-92.5
O=C(CC1N=C(Cc2ccccc2)NNC1=O)N/N=C/c1ccc([N+](=O)[O-])cc1 (centres undefined),-2.5,51.4,-3.7,-1.5,8.0,.
N=c1c(C(=O)NCCc2ccccc2)cc2c(=O)n3ccccc3nc2n1CCCN1CCOCC1,-1.2,.,52.9*,-4.0,-15.4,2.2
COc1ccc(COC(=O)c2cc([N+](=O)[O-])ccc2N2CCOCC2)cc1F,0.9,.,93.3*,10.2,-67.5,64.8*
COc1cc(NC(=O)CSc2ccc(-c3ccccn3)nn2)cc(OC)c1,0.2,.,6.6,-4.0,-8.3,.
Cc1ccc2c(c1)N(C(C)C(=O)NCc1ccc3c(c1)OCO3)C(=O)CO2 (centres undefined),-0.9,-5.7,2.5,-3.9,9.2,.
COc1ccc(-c2nnc(SCC(=O)c3[nH]c(C)c(C(C)=O)c3C)o2)cc1,3.0,34.1,4.2,3.9,-48.6,.
O=C(c1ccc2ccccc2n1)N1CCN(c2ccccc2O)CC1,2.7,5.9,-19.6,1.1,-9.1,.
COc1cccc(C(=O)N2CCC(CCC(=O)Nc3cccc(C)c3)CC2)c1,-0.5,.,1.5,-7.2,-1.1,.
CCOC(=O)c1cnc(-n2nc(C)cc2C)nc1Nc1ccc(C)cc1,.,-15.2,.,.,.,.
COC(=O)c1c(-c2ccccc2)csc1NC(=O)c1ccco1,4.4,46.0,-153.2,6.5,-219.4,-69.0
Cc1ccc(NC(=O)c2ccc(C)cc2)cc1,0.7,.,-155.8,-2.9,-191.0,-77.7
COc1ccc(/C=N/NC(=O)CCn2cnc(-c3ccccc3)c2-c2ccccc2)cc1OC,-0.3,8.7,63.9*,-0.5,-32.6,20.4
CNC(=O)[C@H]1O[C@@H](n2cnc3c(NCc4ccc(N)cc4)ncnc32)C(O)[C@H]1O (some centres undefined),.,-27.9,.,.,.,.
CC(Sc1nnc(-c2ccncc2)n1C)C(=O)NCC1CCCO1 (centres undefined),-0.1,.,2.8,-0.8,-1.2,.
COc1cccc(C(C(=O)NCC2CCCO2)N(C(=O)Cn2nnc3ccccc32)c2ccccc2C(C)=O)c1OC (centres undefined),-0.3,.,-7.3,-3.1,11.9,.

# Screening data: PubChem, several laboratories
